Results published in publication PMC7982424 (Acta Pharmaceutica Sinica. B, 2020).

Assays:
[1] = Microsomal stability assay, human liver microsomes; assay type: in vitro ADME; details: human, pH 7.4
[2] = Microsomal stability assay, mouse liver microsomes; assay type: in vitro ADME; details: mouse, pH 7.4
HIV-1NL4-3 = test: Anti-HIV-1 assay in TZM-GFP cells; assay type: cell-based
Summary of the method: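 TZM-GFP cells seeded at 1 × 10^4 per well; after 24 h, medium replaced with test compound at 20 μmol/L, with actives retested at 2 μmol/L. HIV-1NL4-3 (HEK 293FT-transfection stock, MT2-propagated, PEG-concentrated) added at MOI 1 24 h later. After 48 h, GFP-positive cells counted by imaging; inhibition relative to DMSO controls. Duplicates, at least two independent experiments.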

Cytotoxicity assay = assay type: cell-based; details: human, TZM-GFP cells
Summary of the method: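 TZM-GFP cells were plated at 1 × 10^4 cells per well and exposed continuously to increasing concentrations of test compound for 72 h. Viable cells were counted by XTT. CC50 came from a log(inhibitor) vs normalized response, variable-slope fit for each independent assay, then averaged. Runs were in duplicate across at least two independent experiments; mean ± SD.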

CN(C(=O)[C@H](Cc1ccccc1)NC(=O)CNC(=O)c1ccccc1)c1ccccc1 [Compound 18, (S)-N-(2-((1-(Methyl(phenyl)amino)-1-oxo-3-phenylpropan-2-yl)amino)-2-oxoethyl)benzamide]
half-life at 1 μmol/L [1]: 15 min | half-life at 1 μmol/L [2]: 3.6 min | inhibition at 2 µM (HIV-1NL4-3; Human immunodeficiency virus 1, read-out: Inhibition at 2 μmol/L): 15% | inhibition at 20 µM (HIV-1NL4-3; Human immunodeficiency virus 1, read-out: Inhibition at 20 μmol/L): 96% | CC50 at 72 h (Cytotoxicity assay): > 50 µM
